Hits are enriched below; roughly 2.2% of the tested compounds scored in any of these assays.
ROMK primary: human ROMK K+ channel modulation, primary screen; P48048; Tet-inducible ROMK, thallium flux fluorescence; actives lie on both sides; B-score at 10 µM; actives 2% (n = 130,000); AID 1918;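 active = signal ratio slope over the read window, or its plate-corrected B-score, at least 3 SD from the plate mean, either direction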;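 also: B-score of the F/F0 ratio slope over 7 to 12 s after thallium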
Target sequence (P48048 whole entry, looked up): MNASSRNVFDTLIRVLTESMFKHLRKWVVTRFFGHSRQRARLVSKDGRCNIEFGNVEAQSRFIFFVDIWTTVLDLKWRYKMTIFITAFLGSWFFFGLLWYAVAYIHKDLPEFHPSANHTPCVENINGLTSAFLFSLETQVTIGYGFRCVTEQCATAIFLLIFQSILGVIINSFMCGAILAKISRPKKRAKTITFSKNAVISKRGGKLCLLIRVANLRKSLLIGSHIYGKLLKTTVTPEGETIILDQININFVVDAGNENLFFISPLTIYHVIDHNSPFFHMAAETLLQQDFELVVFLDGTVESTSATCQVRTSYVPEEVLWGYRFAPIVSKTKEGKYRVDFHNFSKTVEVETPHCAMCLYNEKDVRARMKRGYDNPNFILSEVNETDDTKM
G6PDH counter: inhibits Leuconostoc G6PDH, flagging false hits in G6PDH-based assays | Purified L. mesenteroides G6PDH, diaphorase/resazurin coupled fluorescence, 45 min | inhibition, % at 5 µM | actives 0.12% (n = 200,000) | AID 1020; in the data active = inhibition above about 50%
PMI activator: activators of human phosphomannose isomerase. P34949. purified human PMI, coupled resazurin fluorescence, 20 min; hits give high values; 1 = vehicle control, 0 substrate-free wells. activation factor at 20 µM. actives 0.005% (n = 190,000);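 active = activation factor of 2 or more at 20 µM, relative to plate controls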
Diaph inh CS: counter-screen for diaphorase-based assays: diaphorase inhibitors and chemical oxidizers. diaphorase resazurin-to-resorufin fluorescence, NADH, 16 min; bacterial (C. kluyveri) enzyme, not human. inhibition, % at 20 µM. actives 0.69% (n = 190,000);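 active = primary screen inhibition at 20 µM above a set limit, cut at about 50% in these data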;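 also: plate controls were DMSO with full reaction for no effect and wells lacking NADH for full effect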
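Assay system – diaphorase enzyme from Clostridium kluyveri · Amount – diaphorase 0.14 U/mL (working solution) · Times – reaction incubation of 16 min at room temperature · Controls – No-NADH positive control and DMSO neutral control · Signal – resorufin fluorescence 544/590 nm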
Diaph act CS: activates diaphorase or chemically reduces, flagging diaphorase assay artifacts. Diaphorase/resazurin coupled assay, resorufin fluorescence, 16 min; hits give high values; 1 = vehicle wells, 0 = NADH-free wells. actives 0.005% (n = 190,000). AID 1229. activation factor at 20 µM;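 active = diaphorase activity raised at least twofold by the compound at 20 µM; inactive = activation factor below 2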
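Material: bacterial diaphorase enzyme (C. kluyveri); amount: enzyme 0.07 U/mL final; reagent: NADH substrate 0.114 mM plus resazurin dye 0.1 mM, final; doses: single compound dose of 20 µM, 1% DMSO final; timing: 16 min enzyme reaction, ambient temperature; measured by: fluorescence of resorufin, 544 nm excitation, 590 nm emission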
PMI act satM6P: increases human PMI activity with near-saturating mannose 6-phosphate; actives 0.34% (n = 190,000); activation factor at 20 µM; P34949; coupled PMI enzyme assay, resazurin fluorescence, 20 min; hits give high values; 1 = untreated enzyme, 0 = substrate-free blank; AID 1216;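 active = activation factor of 2 or more at 20 µM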
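Material: human phosphomannose isomerase with PGI, G6PDH, diaphorase coupling enzymes. Quantity: 15 ng/mL PMI. Medium: HEPES pH 7.4 buffer with MgCl2 and Tween-20. Reagent: Near-saturating mannose-6-phosphate, 1.0 mM. Compound: 20 µM single dose. Times: enzyme reaction with compound 20 min at room temperature. Detection: resorufin fluorescence at Ex 544/Em 590 nm.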
ROMK retest: confirmation of human ROMK potassium channel modulators; shares compounds with ROMK primary; ROMK thallium flux, fluorescence ratio; hits give low values; AID 1917; actives 54% (n = 3,000); normalized thallium flux (F/F0 slope) at 10 µM;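 active = Flux at 10 µM at least 3 SD below or above vehicle control mean in one or both replicates; inconclusive = no clear call, values can overlap the other calls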
* = called active by the depositor; ? = inconclusive; / = not tested or not shown.

SMILES | ROMK primary | G6PDH counter | PMI activator | Diaph inh CS | Diaph act CS | PMI act satM6P | ROMK retest
CC(C)C(c1nnnn1CCc1ccccc1)N1CCSCC1 (centres undefined) | -0.3 | 10 | / | / | / | / | /
O=C(OCc1cc2ccccc2[nH]c1=O)c1cccc([N+](=O)[O-])c1 | -0.053 | / | / | / | / | / | /
Cc1nc(SCC(=O)Nc2ccc3c(c2)OCO3)c(C#N)c2c1CCCC2 | -0.2 | 0 | 0.9 | 9 | 0.9 | 0.9 | /
COc1ccc(CCNC(=O)c2ccc(-c3ccc([N+](=O)[O-])cc3)o2)cc1OC | / | -22 | 0.7 | 22 | 0.8 | 0.8 | 0.075
COc1ccc(-n2ccnc2CN2CCCC(CO)(Cc3cccc(OC)c3)C2)cc1 (centres undefined) | -1.6 | 20 | 0.8 | 25 | 0.8 | 0.9 | /
CN(/C=C/C(=C/C=[N+](C)c1ccccc1)OCCCS(=O)(=O)[O-])c1ccccc1 | -3.5* | -2 | 1.1 | 25 | 0.8 | 0.6 | 0.056*
OC(CNCC1CCCO1)Cn1c2ccccc2c2ccccc21 (centres undefined) | -4.1* | 2 | 1 | 10 | 0.9 | 1 | 0.061*
Cc1nnc(NC(=O)CSc2ccc3nnc(-c4cccnc4)n3n2)s1 | -0.44 | -5 | 1.2 | 11 | 0.9 | 1.1 | /
CC(C)OC(=O)Cn1cc(C#N)c2ccccc21 | -8.8* | 6 | 0.9 | 17 | 0.8 | 1 | 0.079
COc1cc2c(cc1OC)CN(c1nc(CN3CCCCC3)nc3sc4c(c13)CCCC4)CC2 | -2.6* | -3 | 0.9 | 3 | 1 | 0.9 | 0.064*
OCCC1CN(Cc2cccc3c2OCO3)CCN1C1CCCCC1 (centres undefined) | 0.73 | 6 | 1 | 2 | 1 | 1.1 | /
CCN(CC)C(=O)C1CCCN(c2ccc([N+](=O)[O-])cc2/C=N/NC(=O)c2ccc([N+](=O)[O-])cc2)C1 (centres undefined) | / | 1 | 1 | -2 | 1 | 1 | ?
CCn1c(O)c(/C=N/N=C2CCCCC2)c2cc(C3=NNC(=O)CC3)ccc21 | / | / | / | / | / | / | 0.067*
Cc1nc2ccccc2n1CC(O)COc1ccccc1Cl (centres undefined) | -1.6 | -3 | 1.1 | 6 | 0.9 | 1 | 0.057*
COc1ccc(-c2ccnc(-c3ccc(O)cc3)n2)cc1 | 3.2* | 0 | 0.8 | 26 | 0.7 | 0.9 | 0.086
O=C1c2ccccc2C(=O)N1CCCCN(C(=O)c1cccc([N+](=O)[O-])c1)c1ccc(Cl)cc1 | / | 5 | 1.1 | 16 | 0.8 | 1.1 | /
O=C(C[n+]1cc(-c2ccc(Cl)cc2)n2c1CCC2)Nc1nc(-c2ccc(F)cc2)cs1 | -5.8* | / | / | / | / | / | 0.051*
CN1/C(=C\C=C2/C(=O)Oc3ccccc3C2=O)C(C)(C)c2ccccc21 | / | 2 | 0.9 | 12 | 0.9 | 1 | /
Cc1ccnc(NS(=O)(=O)c2ccc(NC(=O)CN3C(=O)CCC3=O)cc2)n1 | 2.6* | 5 | 1.1 | 2 | 1 | 1.1 | 0.082
NC(=S)N1OC[C@@H]2COc3ccc4ccccc4c3[C@@H]21 | -0.46 | 7 | 1 | 7 | 0.9 | 1.1 | /
COc1ccccc1-n1cnc2cc(NCc3ccco3)ccc21 | 7.9* | 14 | 0.8 | 24 | 0.8 | 0.7 | 0.088
C[C@@H](C(=O)Nc1cccc(S(=O)(=O)N2CCOCC2)c1)N1C(=O)C2CC=CCC2C1=O (some centres undefined) | 0.25 | 7 | 1 | -4 | 1 | 1 | /
CCCSc1nnc(NC(=O)Nc2ccc(F)cc2)s1 | -2 | -11 | 0.9 | 2 | 1 | 0.9 | 0.062*
CC(C)c1nc2sc3c(=O)[nH]cnc3c2c2c1CCC2 | 2.3 | 20 | 0.9 | 18 | 0.8 | 1.1 | /
Cc1ccc2nc(NCCO)nc(-c3ccccc3)c2c1 | / | 8 | 0.9 | 12 | 0.9 | 1 | 0.075
CC(=O)NN1C(=O)/C(=C/c2ccc(Br)o2)SC1=S | / | 0 | 0.9 | 18 | 0.8 | 1.1 | /

Assay outcomes (PubChem)
